System: MS2 coat protein
Assay: apparent Kd, MS2 coat protein; higher = weaker binding; RNA-MaP array; FMN 200 µM where present
Summary of the method: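 Designs were transcribed by stalled E. coli RNA polymerase on Illumina sequencing-chip clusters. They were titrated with SNAP-549-labelled MS2 coat protein from 0.7 or 1.5 nM, doubling to 3 µM, in 100 mM Tris-HCl pH 7.5, 80 mM KCl, 4 mM MgCl2, BSA, DTT, yeast tRNA and Tween-20, without and then with constant ligand. The apparent Kd is the median of filtered per-cluster fits after normalisation of green signal to red-channel RNA signal and control-cluster median Fmax.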

[1] = designed as: ON switch for flavin mononucleotide, no ligand
[2] = ligand present: flavin mononucleotide, designed as: ON switch for flavin mononucleotide
[3] = designed as: OFF switch for flavin mononucleotide, no ligand
[4] = ligand present: flavin mononucleotide, designed as: OFF switch for flavin mononucleotide

Sequence | apparent Kd [1] | apparent Kd [2] | apparent Kd [3] | apparent Kd [4]
AUCCUACAUGAGGAUCACCCAUGUGAGGCCUCAAUAGGAUAUGCGUGUGCCUUGGCGCAUGCAGAAGGAUUGAAGC | 363 nM | 52.5 nM |  | 
GGUACUCAAAGAGUACUUGGUCGAACAUGAGGAUCACCCAUGUAGGAUAUGUAAAGCAAGAAGUAACAGAAGGACAUGUGCAGC |  |  | 13.1 nM | 17.1 nM
GUCCUACAUGAGGAUCACCCAUGUAAGGAUAUGCUAGCGGUCGGCUGACUGACUGCUAGCAGAAGGUACAUGAU |  |  | 17.5 nM | 24.6 nM
UUAUCUAUGUAAGGAUAUAGAUGAUAUACGCAUCCGACAUGAGGAUCACCCAUGUUAUAUUUUGUCUAGAAGGUACAUUGUCGG | 204 nM | 179 nM |  | 
AUGUAGCUAGGAUAUACAUAGAUACAGAUUCAUGUAGAACUACAUGAGGAUCACCCAUGUAGAAGGAGCUAAAA |  |  | 28.7 nM | 50.4 nM
UUAUAAAGUGUGAGGAUAUGCUGGUCGAUAGAUCAGCAGAAGGCACAUGAGGAUCACCCAUGUAAUAUAUUUUA |  |  | 52.1 nM | 222 nM
CAAUCGGCACAGAAGGGUGACAUGAGGAUCACCCAUGUAGCGUGGCACUCAGGAGGAGCCACGCCACAGGAUAUGUGCCAGCAC | 50.5 nM | 53.8 nM |  | 
AGCUGUGGCCGAGGAUAUCUGUCUCAUAAAACCGAAAUAUAAUCGGACAUGAGGAUCACCCAUGUAGAGAAGGCGGUCUCAGCA |  |  | 21.3 nM | 83.7 nM
UGGUACUAGGGAGGAUAUGGGAAGAUACAUGAGGAUCACCCAUGUUUAAUAAUGCCGAGAGGCAACUAGAAGGCCCUAGUACCU | 253 nM | 13.9 nM |  | 
AUUUCGUCAGGAUAUCCUAGUAAUUGUUUCAUAUUUACGAAGGAGAAGGGACAUGAGGAUCACCCAUGUUGGUC |  |  | 58.7 nM | 130 nM
UCGCUGCGAGGAUAUACAUGAGGAUCACCCAUGUACGGGUCCGGGUCUUUGUCGAUUGGUAGAAGGCGCAGUGA |  |  | 61.1 nM | 397 nM
GGGUACAUCGGAGGAUAUCAUGUAAAUACAUGAGGAUCACCCAUGUCGAUGGAGACAUCGGAGAUUGAGAAGGUCGAUGUACCG | 197 nM | 9.52 nM |  | 
UCUGGUCGAGGAUAUAUAUGACGUGCUUCGGCACGAAGAUCACAUGAGGAUCACCCAUGUAGAAGGCGACCAGA |  |  | 130 nM | 1160 nM
UGACUGAAGCAAGGAUAUUGAAAAGUUAACGUACAAGAAGGUGCUGUUUAUGUCUCUUUACAUGAGGAUCACCCAUGUUUUUAU | 36.7 nM | 23.2 nM |  | 
GCACUGGAUGUAGGAUAUCAGGACGAUAAGUCCUGAGAAGGACAUGAGGAUCACCCAUGUGAUUAUACCAGUGCAAAUAAUAUA |  |  | 30.7 nM | 274 nM
ACUCAGUCAGGAUAUCGUUAAUUUAAUUGUUUGUUUUAGUUCGAGAAGGGACAUGAGGAUCACCCAUGUACUCA |  |  | 25.3 nM | 51.2 nM
GUUUCACAUGAGGAUCACCCAUGUGAGGAUAUGGUUUCGCUGGCCGUAGCCAGUGGAACCAGAAGGCGCGUGAU |  |  | 60.7 nM | 71.1 nM
ACUGUUAAGACAGGAUAUCGAUUAUAACCUCUAAAACAUGAGGAUCACCCAUGUAGUCCGUAUUGCGAGAAGGGUCAUUUUAGU | 295 nM | 233 nM |  | 
CUUCGUAUAGAGGAUAUAGGAUACUACGGUGUCCUAGAAGGCUGUACAUGAGGAUCACCCAUGUACUUCAGAUC |  |  | 11.7 nM | 13.5 nM
AAAUCACAUGAGGAUCACCCAUGUGAGGAUAUGAUACUAUGUACUUCGGUACAUAGUAUCAGAAGGCAUAUGGA |  |  | 23 nM | 35.9 nM
GCGUAAUAGGUGUAGCUAGUCGUUCAAGAAGGGUGAAGAACAUGAGGAUCACCCAUGUGGUCUAUACAGGAUAUUGAUAUACGC |  | 66.6 nM |  | 
UUGAAGAAUUAAGGAUAUUGAUUACAUAUGUUAAACAUGAGGAUCACCCAUGUGGGUUGCGGUAUCGAGAAGGUAAAUUAAUAG | 115 nM | 107 nM |  | 
UAUUCAUACGAAGGAUAUGGUUACAUGAGGAUCACCCAUGUAUGUAUAUUGAUCUAGUUAUUUAACCAGAAGGUCGGGUGUAAA |  |  | 57.3 nM | 91.3 nM
GGUUGUUAUGACAGCGAGUGUUAGAGAAGGUACAUGAGGAUCACCCAUGUACGUGAUCUUGCGAGUAAGGAUAUCUGUUAUUCA |  |  | 5.65 nM | 5.83 nM

Sequence | apparent Kd [1] | apparent Kd [2] | apparent Kd [3] | apparent Kd [4]
GUAGCUAUCGGAGGAUAUUCAUACCGUAAACGGACAUGAGGAUCACCCAUGUAGCGAAAGCCUUGGGAGAAGGCCGAUAGCUAC | 942 nM | 88.8 nM |  | 
CGUGCGUCGACAGGAUAUACAGAUUGGCUCCGGUACAUGAGGAUCACCCAUGUAGAAGGGUCACGCACGGAUAGUUCGAUAUUA |  |  | 9.36 nM | 43.1 nM
CGAGUGUAAGGAUAUUCGGCGCCAGGGAACGACCUGGCGUAGAAGAAGGUACAUGAGGAUCACCCAUGUGGUUA |  |  | 178 nM | 18.6 nM
GAUUGAACCCAGAAGGCAUGAUCCACAUGAGGAUCACCCAUGUCGGUGAUGAGGAUAUGGCAUCGUCGCGCAGGGCACUAAUGA | 590 nM | 119 nM |  | 
CAGCCCUGAGGAUAUCCACCCUCGUACAUGAGGAUCACCCAUGUCUCCCUCUGGGCUUUCGGAGAAGGCAGGUAUC |  |  | 69 nM | 58.5 nM
CGUCGAAAUGUAGGAUAUCUGCACGAUUAGUGCAGAGAAGGACAUGAGGAUCACCCAUGUAGAUCACGACGAAUUAAUUUAAUU |  |  | 60.7 nM | 480 nM
CCGGAAAGGAAGGAUAUGCUAGACGAGAGUCUAGCAGAAGGUCCUACAUGAGGAUCACCCAUGUGGCCUCCCGG |  |  | 139 nM | 627 nM
UCAUAUAUACAAGGAUAUCAAUGAUUUAUAGAUCCUACAUGAGGAUCACCCAUGUUUUUAUAUUUUGAGAAGGUGUAAUGUCUU | 218 nM | 254 nM |  | 
AGCACGAGAGGUGCUGUCUAACCACAUGAGGAUCACCCAUGUAAGGAUAUCGCGGCUAUCGGCAUCGAGAAGGUACAGGGAGCA |  |  | 11.2 nM | 21.6 nM
AAUAAACAUGAGGAUCACCCAUGUGGUGGCCCAUGAGGAUAUCCGUACGCAAUGCGCACAGGAGAAGGCAUAGCCA | 33.9 nM | 90.8 nM |  | 
AUUAACUACAUAGGAUAUUGUUACAUGAGGAUCACCCAUGUUAUAUGGGAACUAGGAAUAUUUGUCAAGAAGGAUGUGGUUACA | 232 nM | 33 nM |  | 
CCCGUGUGUUAAGGAUAUGGCAGGCGCGUUGAACCAGAAGGUAGCACAUGAGGAUCACCCAUGUGAAUGCUCACGAAUCGAGCG |  |  | 31.3 nM | 26.8 nM
GAAAACAGAGGAUAUACAAAAUUAUGACGAAAGUCAUAAAAACAUGAGGAUCACCCAUGUAGAAGGCUGAAGAA |  |  | 29 nM | 26.9 nM
AAAAGUUGGUAAGGAUAUCCCACAUUAUUCUGACCCGUGCAAGCUACAUGAGGAUCACCCAUGUGGGAGAAGGUGCGUUAAAGA |  |  | 54.7 nM | 64.6 nM
UGAUAGGACAGAGGAUAUACGUGCUGGUGAUACUAGCAAAGUAUCGUGACAUGAGGAUCACCCAUGUAGAAGGCUGUCCUAUCU |  |  | 81.1 nM | 27.3 nM
CCUAUGUGAGGAUAUGGUGUUGGCCACAGGGAAAAGGUCCUCCAGAAGGCACAUGAGGAUCACCCAUGUCGUGA |  |  | 84.6 nM | 158 nM
UGUUGUAUUACAGGAUAUCUAGUAUUUUUACUUAGAGAAGGGUAUUCACAUGAGGAUCACCCAUGUAUAUACGAGGAAGUUGUG | 28.8 nM | 29.8 nM |  | 
AUUAUUUAAGUCAGGAUAUCGUAUUUAUUUAAAUACGAGAAGGGACAUGAGGAUCACCCAUGUAAUAAAUUUUA |  |  | 14.2 nM | 20.4 nM
CGAUAACAUAGUUAUCAGUAACGGACAUGAGGAUCACCCAUGUAGGAUAUGUUACUCAACGAGUAACAGAAGGACAUGAGUCUU |  |  | 19.2 nM | 91.2 nM
GUAGUGUAGUGAGGAUAUACGAGAUCGAUAGAUCGGCGAUCCAAUUAUACAUGAGGAUCACCCAUGUAGAAGGCACUUCACUAC |  |  | 10.1 nM | 59.2 nM
AUGCUUCACACAGGAUAUACAUGAGGAUCACCCAUGUGUCCUAGGUAGCUGACACGAGCUACCCGGUAGAAGGGUGUGAAGCAU |  |  | 17 nM | 58.4 nM
ACCUCACAUGAGGAUCACCCAUGUCAGGAUAUGUACCCGAUCAAGUCAGAGAUUGGGAGCAGAAGGGACUGCGG |  |  | 119 nM | 34.5 nM
AAUAGAAAGAUUAAUAUGAUUACAUGAGGAUCACCCAUGUAUAAGGAUAUCGACGUCAAUGACGUCGAGAAGGUAUACAUAAUA |  |  | 15.7 nM | 34 nM
UAAAUCUUGUAAGGAUAUACACGAGAUUCAAGUGUAGAAGGUACUUACAUGAGGAUCACCCAUGUAUACAUGGAUAUUAGAUAU | 142 nM | 38.9 nM |  | 

From the EternaBench riboswitch data
